This note sets out measurements from ChEMBL document CHEMBL4382270, “Total Synthesis and Biological Evaluation of Sericetin for Protection against Cisplatin-Induced Acute Kidney Injury” (J Nat Prod, 2018).

Data set [1] deals with NRK-52E. Briefly: Protection against cisplatin-induced cytotoxicity in rat NRK-52E cells assessed as increase in cell viability at 20 uM after 24 hrs by MTT assay. In kind it is functional, cell-based. The method in brief:
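NRK52E cells given test agent at 20 μM for 24 h, with or without cisplatin 30 μM. Vehicle is DMSO at 0.2% final. Viability read by MTT. Mean ± SEM, N = 3.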
Background: Formazan colour is commonly taken as a measure of viable cells.

Data set [2] deals with Rattus norvegicus. The data set is described as follows: Protection against cisplatin-induced […] in Sprague-Dawley rat assessed as reversal of histopathological changes in kidney at 1 mg/kg pretreated for 24 hrs followed by cisplatin challenge and subsequent qd dosing for 5 days measured 7 days post cisplatin challenge by H and E staining based light microscopic analysis. The class given is functional, organism-based. The method in brief: (§1)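 Male Sprague-Dawley rats (200 ± 10 g) received a single ip cisplatin dose of 6 mg/kg in saline. Test agent 1 mg/kg in 5% DMSO/0.9% saline given once 24 h before cisplatin, then daily for 5 days. Sacrifice on day 7. Read-outs: serum BUN and creatinine by clinical chemistry, kidney H&E histology, and cleaved caspase-3 by Western blot of kidney homogenate. N = 6/group.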

For data set [3], the system named is Rattus norvegicus. The data set is described as follows: Protection against cisplatin-induced […] in Sprague-Dawley rat assessed as reduction in cleaved caspase-3 level in kidneys at 1 mg/kg pretreated for 24 hrs followed by cisplatin challenge and subsequent qd dosing for 5 days measured 7 days post cisplatin challenge by Western blot analysis. The class given is functional, organism-based. The procedure, abridged:
as §1

Data set [4] can be described thus: Renal toxicity in Sprague-Dawley rat assessed as change in serum creatinine levels at 1 mg/kg administered once daily for 6 days. In kind it is organism-based. Conditions: in vivo, 144 h. The method in brief:
(§2)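 Male Sprague-Dawley rats (200 ± 10 g) given test agent alone at 1 mg/kg in 5% DMSO/0.9% saline, once and then daily for 5 further days. Killed on day 7. Serum BUN and creatinine measured by clinical chemistry, and kidneys examined by H&E histology.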

Data set [5] has as its system NRK-52E. Briefly: Cytotoxicity against rat NRK-52E cells assessed as effect on cell viability at 1 to 50 uM after 24 hrs by MTT assay. The class given is cell-based. The method in brief: (§3)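 NRK-52E rat renal tubular epithelial cells (ATCC) exposed to test agent at 0, 1, 10 or 50 μM for 24 h, with or without cisplatin 30 μM (PBS stock). Viability measured by MTT. Mean ± SEM, N = 3.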

Data set [6] has as its system Rattus norvegicus. The data set is described as follows: Protection against cisplatin-induced acute liver injury in Sprague-Dawley rat assessed as restoration of serum creatinine levels at 1 mg/kg pretreated for 24 hrs followed by cisplatin challenge and subsequent qd dosing for 5 days measured 7 days post cisplatin challenge. In kind it is functional, organism-based. The settings on record: in the assay text read “acute kidney injury” for “acute liver injury”. The procedure, abridged:
as §1

Data set [7] has as its system NRK-52E. Briefly: Protection against cisplatin-induced apoptosis in rat NRK-52E cells assessed as reduction in cleaved caspase-3 level at 10 uM after 24 hrs by Western blot analysis. In kind it is functional, cell-based. The method in brief:
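NRK-52E cells given cisplatin 30 μM with or without test agent 10 μM for 24 h. Cleaved (active) caspase-3 detected by Western blot and quantified by densitometry. Mean ± SEM, N = 3.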
Background: Immunoblotting shows a protein as a band on a membrane.

Data set [8] relates to NRK-52E. Briefly: Protection against cisplatin-induced cytotoxicity in rat NRK-52E cells assessed as improvement in morphological changes after 24 hrs by microscopic analysis. In kind it is functional, cell-based. The method in brief: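 Cells (NRK-52E) exposed to test agent at 0, 1, 10 or 50 μM plus cisplatin 30 μM for 24 h. Morphology then examined by light microscopy.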

The nature of data set [9]: Renal toxicity in Sprague-Dawley rat assessed as histopathological changes in kidney at 1 mg/kg administered once daily for 6 days by H and E staining based light microscopic analysis. In kind it is organism-based. Conditions: in vivo, 144 h. The procedure, abridged: as §2
For data set [10], the system named is NRK-52E. The data set is described as follows: Protection against cisplatin-induced cytotoxicity in rat NRK-52E cells assessed as increase in cell viability after 24 hrs by MTT assay. In kind it is functional, cell-based. The method in brief: as §3
In data set [11] the test system is NRK-52E. The data set is described as follows: Protection against cisplatin-induced cell damage in rat NRK-52E cells assessed as reduction in reactive oxygen species generation at 10 uM after 24 hrs by DCF staining based fluorescence microscopic analysis. The class given is functional. The method in brief:
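NRK-52E cells co-treated with cisplatin 30 μM and test agent 10 μM for 24 h. ROS stained with CM-H2DCFDA (DCF) and imaged by fluorescence. Percent ROS derived from DCF signal by region-of-interest quantitation. Mean ± SEM, N = 3.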

Data set [12] has as its system NRK-52E. The data set is described as follows: Protection against cisplatin-induced cell damage in rat NRK-52E cells assessed as reversal of mitochondrial membrane potential loss at 10 uM after 24 hrs by JC1 staining based fluorescence microscopic analysis. In kind it is functional. The procedure, abridged: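 After 24 h of cisplatin 30 μM with or without test agent 10 μM, NRK-52E cells stained with JC-1 and imaged by fluorescence microscopy. Red (aggregate) and green (monomer) signals quantified by ROI. Mean ± SEM, N = 3.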

Data set [13] is described as follows: Renal toxicity in Sprague-Dawley rat assessed as change in serum BUN levels at 1 mg/kg administered once daily for 6 days. The class given is organism-based. The settings on record: in vivo, 144 h. The procedure, abridged:
as §2

The subject of data set [14] is Rattus norvegicus. Briefly: Protection against cisplatin-induced acute liver injury in Sprague-Dawley rat assessed as restoration of serum BUN levels at 1 mg/kg pretreated for 24 hrs followed by cisplatin challenge and subsequent qd dosing for 5 days measured 7 days post cisplatin challenge. The class given is functional, organism-based. The settings on record: in the assay text read “acute kidney injury” for “acute liver injury”. The method in brief:
as §1

Calls of active or inactive are those of the source. The calls are words filed in the database; no cut-off is given here.

`CC(C)=CCOc1c2c(cc3oc(-c4ccccc4)c(OCc4ccccc4)c(=O)c13)OC(C)(C)C=C2`: the result with NRK-52E [1], in the data set with Rattus norvegicus [2], in the data set on Rattus norvegicus [3], in the data set on Rattus norvegicus [6], in the data set on NRK-52E [7] and in the data set on NRK-52E [11] was Active. The outcome in the data set on NRK-52E [12] and in the data set with Rattus norvegicus [14] was Active. For the same compound, the Activity result in data set [4] was “Non-Toxic”; in the data set on NRK-52E [5], “Non-Toxic”; with NRK-52E [8] it was “Dose-dependent effect”; in [9] it was “Non-Toxic”; in the data set with NRK-52E [10] it was “Dose-dependent effect”; in [13], “Non-Toxic”.
